How the values were obtained:
Integrin alpha-V/beta-1 = Integrin alpha-V/beta-1 (Homo sapiens, UniProt P05556+P06756); test: Inhibition of integrin alphaVbeta1 (unknown origin)-mediated CHO cell adhesion to fibronectin preincubated for 15 to 30 mins followed by 60 min incubation for adhesion by crystal violet staining based cell adhesion assay
How it was run: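 α5-deficient CHO cells engineered to express αvβ1 were tested for adhesion to fibronectin (0.3 mg/ml). Values reported as pIC50 (–logIC50, M) with standard deviation, n=3.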

Integrin alpha-V/beta-5 = Integrin alpha-V/beta-5 (Homo sapiens, UniProt P06756+P18084); test: Inhibition of human wild type integrin alphaVbeta5-mediated human SW480 cell adhesion to vitronectin preincubated for 15 to 30 mins followed by 60 min incubation for adhesion by crystal violet staining based cell adhesion assay
Sequence of Integrin alpha-V/beta-5 (P06756 31-889 limits assumed): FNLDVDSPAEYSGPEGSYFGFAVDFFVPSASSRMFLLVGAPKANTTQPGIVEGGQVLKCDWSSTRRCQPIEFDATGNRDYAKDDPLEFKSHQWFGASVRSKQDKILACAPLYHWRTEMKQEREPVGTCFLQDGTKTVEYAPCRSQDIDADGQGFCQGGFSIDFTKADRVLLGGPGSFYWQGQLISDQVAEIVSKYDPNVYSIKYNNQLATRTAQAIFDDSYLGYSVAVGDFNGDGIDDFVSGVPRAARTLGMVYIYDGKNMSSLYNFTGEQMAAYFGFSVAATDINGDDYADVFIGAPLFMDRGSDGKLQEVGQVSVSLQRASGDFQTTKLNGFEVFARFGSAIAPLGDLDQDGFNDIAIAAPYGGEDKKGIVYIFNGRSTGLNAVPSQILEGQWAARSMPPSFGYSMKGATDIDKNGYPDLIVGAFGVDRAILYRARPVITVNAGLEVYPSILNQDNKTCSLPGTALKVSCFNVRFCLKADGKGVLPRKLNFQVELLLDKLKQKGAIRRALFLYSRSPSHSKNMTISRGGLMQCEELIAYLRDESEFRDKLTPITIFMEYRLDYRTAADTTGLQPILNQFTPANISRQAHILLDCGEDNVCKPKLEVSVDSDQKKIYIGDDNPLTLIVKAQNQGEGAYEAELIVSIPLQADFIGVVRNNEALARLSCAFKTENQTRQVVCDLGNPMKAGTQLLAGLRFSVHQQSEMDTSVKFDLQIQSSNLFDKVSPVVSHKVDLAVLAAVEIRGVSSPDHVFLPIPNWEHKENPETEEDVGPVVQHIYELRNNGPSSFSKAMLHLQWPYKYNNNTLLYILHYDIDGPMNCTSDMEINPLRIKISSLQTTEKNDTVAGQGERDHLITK
Sequence of Integrin alpha-V/beta-5 (P06756 891-1048 limits assumed): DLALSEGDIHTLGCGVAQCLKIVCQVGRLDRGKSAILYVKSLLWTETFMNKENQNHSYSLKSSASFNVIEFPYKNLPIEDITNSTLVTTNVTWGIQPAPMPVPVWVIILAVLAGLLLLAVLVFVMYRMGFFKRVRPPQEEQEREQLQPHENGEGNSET
Sequence of Integrin alpha-V/beta-5 (P18084 24-799 limits assumed): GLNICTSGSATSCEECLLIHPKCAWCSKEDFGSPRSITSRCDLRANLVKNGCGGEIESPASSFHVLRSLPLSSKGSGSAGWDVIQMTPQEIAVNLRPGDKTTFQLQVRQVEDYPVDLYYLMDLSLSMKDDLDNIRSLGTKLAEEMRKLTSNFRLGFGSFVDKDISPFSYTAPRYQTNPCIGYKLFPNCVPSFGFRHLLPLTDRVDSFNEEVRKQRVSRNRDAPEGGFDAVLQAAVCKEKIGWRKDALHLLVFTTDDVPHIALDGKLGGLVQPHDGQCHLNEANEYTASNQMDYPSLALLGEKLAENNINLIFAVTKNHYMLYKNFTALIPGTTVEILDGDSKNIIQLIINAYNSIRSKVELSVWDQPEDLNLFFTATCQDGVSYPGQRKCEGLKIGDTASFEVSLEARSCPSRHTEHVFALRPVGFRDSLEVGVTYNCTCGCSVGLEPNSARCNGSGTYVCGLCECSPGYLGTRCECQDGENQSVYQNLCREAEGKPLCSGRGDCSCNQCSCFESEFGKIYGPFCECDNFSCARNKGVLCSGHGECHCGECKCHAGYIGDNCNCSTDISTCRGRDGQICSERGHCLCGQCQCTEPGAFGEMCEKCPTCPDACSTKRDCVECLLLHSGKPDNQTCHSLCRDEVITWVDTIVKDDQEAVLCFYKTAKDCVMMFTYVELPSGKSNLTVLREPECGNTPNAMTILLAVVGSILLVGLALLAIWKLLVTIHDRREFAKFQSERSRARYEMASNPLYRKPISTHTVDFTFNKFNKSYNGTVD
How it was run: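 Wild-type SW480 cells adhering to vitronectin (0.1 mg/ml) served to isolate αvβ5. Values reported as pIC50 (–logIC50, M) with standard deviation, n=3.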

Integrin alpha-5/beta-1 = Integrin alpha-5/beta-1 (Homo sapiens, UniProt P05556+P08648); test: Inhibition of human integrin alpha5beta1-mediated human SW480 cell adhesion to fibronectin preincubated for 15 to 30 mins followed by 60 min incubation for adhesion by crystal violet staining based cell adhesion assay
How it was run: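 Colon carcinoma SW480 cells plated on fibronectin (0.3 mg/ml) to isolate α5β1-dependent adhesion. Values reported as pIC50 (–logIC50, M) with standard deviation, n=3.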

Integrin alpha-V/beta-3 = Integrin alpha-V/beta-3 (Homo sapiens, UniProt P05106+P06756); test: Inhibition of human integrin alphaVbeta3-mediated human SW480 cell adhesion to fibrinogen preincubated for 15 to 30 mins followed by 60 min incubation for adhesion by crystal violet staining based cell adhesion assay
Sequence of Integrin alpha-V/beta-3 (P05106 27-788 limits assumed): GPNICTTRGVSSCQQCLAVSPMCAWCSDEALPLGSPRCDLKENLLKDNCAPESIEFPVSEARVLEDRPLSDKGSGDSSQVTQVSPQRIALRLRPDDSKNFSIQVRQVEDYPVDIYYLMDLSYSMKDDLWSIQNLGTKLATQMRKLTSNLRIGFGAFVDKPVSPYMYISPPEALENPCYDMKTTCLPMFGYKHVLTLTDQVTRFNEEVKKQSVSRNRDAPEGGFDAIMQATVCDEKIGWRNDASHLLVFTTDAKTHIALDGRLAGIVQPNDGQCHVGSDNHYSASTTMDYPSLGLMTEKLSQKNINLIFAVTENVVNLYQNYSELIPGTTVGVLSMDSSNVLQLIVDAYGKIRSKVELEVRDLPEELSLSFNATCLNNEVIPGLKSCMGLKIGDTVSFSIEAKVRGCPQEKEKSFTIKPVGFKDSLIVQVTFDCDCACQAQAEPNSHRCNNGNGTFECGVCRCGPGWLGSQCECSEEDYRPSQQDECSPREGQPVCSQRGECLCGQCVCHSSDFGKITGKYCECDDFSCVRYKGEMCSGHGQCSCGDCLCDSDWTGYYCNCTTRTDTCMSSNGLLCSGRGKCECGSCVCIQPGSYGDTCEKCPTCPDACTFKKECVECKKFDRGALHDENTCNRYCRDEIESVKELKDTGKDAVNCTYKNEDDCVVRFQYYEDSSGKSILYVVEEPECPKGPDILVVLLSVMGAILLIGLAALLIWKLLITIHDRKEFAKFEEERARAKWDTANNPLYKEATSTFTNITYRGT
Sequence of Integrin alpha-V/beta-3 (P06756 31-889 limits assumed): as the sequence (P06756 31-889 limits assumed) above
Sequence of Integrin alpha-V/beta-3 (P06756 891-1048 limits assumed): as the sequence (P06756 891-1048 limits assumed) above
How it was run: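 Adhesion of SW480 cells transfected with human β3 to fibrinogen (1 mg/ml), isolating αvβ3. Values reported as pIC50 (–logIC50, M) with standard deviation, n=3.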

Integrin alpha-V/beta-8 = Integrin alpha-V/beta-8 (Homo sapiens, UniProt P06756+P26012); test: Inhibition of human integrin alphaVbeta8-mediated human SNB19 cell adhesion to recombinant human TGFbeta1 LAP preincubated for 15 to 30 mins followed by 60 min incubation for adhesion by crystal violet staining based cell adhesion assay; design: species or system SNB-19
Sequence of Integrin alpha-V/beta-8 (P06756 31-889 limits assumed): as the sequence (P06756 31-889 limits assumed) above
Sequence of Integrin alpha-V/beta-8 (P06756 891-1048 limits assumed): as the sequence (P06756 891-1048 limits assumed) above
Sequence of Integrin alpha-V/beta-8 (P26012 43-769 limits assumed): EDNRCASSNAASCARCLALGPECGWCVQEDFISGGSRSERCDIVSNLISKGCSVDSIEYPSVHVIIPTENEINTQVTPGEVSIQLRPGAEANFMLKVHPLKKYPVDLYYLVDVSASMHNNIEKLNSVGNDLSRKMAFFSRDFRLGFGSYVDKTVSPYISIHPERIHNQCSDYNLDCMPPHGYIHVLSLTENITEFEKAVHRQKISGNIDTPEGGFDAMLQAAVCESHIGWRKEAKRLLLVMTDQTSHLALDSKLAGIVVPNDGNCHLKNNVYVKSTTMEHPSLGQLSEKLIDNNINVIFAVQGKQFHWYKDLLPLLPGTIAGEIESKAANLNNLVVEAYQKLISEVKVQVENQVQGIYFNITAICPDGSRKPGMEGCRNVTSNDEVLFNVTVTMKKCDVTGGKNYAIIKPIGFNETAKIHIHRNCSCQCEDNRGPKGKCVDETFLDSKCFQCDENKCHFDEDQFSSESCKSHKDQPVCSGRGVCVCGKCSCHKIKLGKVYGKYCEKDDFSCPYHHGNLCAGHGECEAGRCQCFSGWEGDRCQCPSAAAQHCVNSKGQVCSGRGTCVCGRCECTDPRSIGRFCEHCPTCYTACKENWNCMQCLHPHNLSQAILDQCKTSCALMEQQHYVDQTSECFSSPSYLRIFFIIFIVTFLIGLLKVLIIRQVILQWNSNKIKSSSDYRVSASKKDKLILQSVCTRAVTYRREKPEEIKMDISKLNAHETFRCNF
How it was run: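 The αvβ8-expressing glioma line SNB19 was tested for adhesion to recombinant human TGFβ1 LAP (1 mg/ml). Values reported as pIC50 (–logIC50, M) with standard deviation, n=3.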

Sequence of Integrin alpha-V/beta-1 (P05556 21-798 limits assumed): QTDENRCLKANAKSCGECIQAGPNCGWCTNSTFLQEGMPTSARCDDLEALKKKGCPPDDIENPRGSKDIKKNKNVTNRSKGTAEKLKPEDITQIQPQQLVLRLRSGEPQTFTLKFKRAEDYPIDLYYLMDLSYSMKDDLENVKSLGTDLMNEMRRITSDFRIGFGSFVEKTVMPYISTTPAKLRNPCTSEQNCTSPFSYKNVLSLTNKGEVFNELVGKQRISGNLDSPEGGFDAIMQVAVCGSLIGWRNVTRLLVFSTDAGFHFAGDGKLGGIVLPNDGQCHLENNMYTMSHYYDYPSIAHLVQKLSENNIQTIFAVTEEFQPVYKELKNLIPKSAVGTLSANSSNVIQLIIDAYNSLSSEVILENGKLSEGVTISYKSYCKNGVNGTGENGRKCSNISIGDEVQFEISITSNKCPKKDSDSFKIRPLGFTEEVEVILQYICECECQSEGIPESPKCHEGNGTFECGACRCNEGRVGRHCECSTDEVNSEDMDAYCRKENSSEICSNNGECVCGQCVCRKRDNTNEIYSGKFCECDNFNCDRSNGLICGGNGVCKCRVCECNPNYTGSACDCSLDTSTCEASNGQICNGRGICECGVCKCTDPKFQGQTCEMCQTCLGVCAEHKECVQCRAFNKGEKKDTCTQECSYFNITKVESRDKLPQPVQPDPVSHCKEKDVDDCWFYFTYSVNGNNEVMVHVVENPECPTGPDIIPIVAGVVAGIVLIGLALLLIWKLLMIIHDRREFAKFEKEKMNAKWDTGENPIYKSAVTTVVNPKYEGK
Sequence of Integrin alpha-V/beta-1 (P06756 31-889 limits assumed): as the sequence (P06756 31-889 limits assumed) above
Sequence of Integrin alpha-V/beta-1 (P06756 891-1048 limits assumed): as the sequence (P06756 891-1048 limits assumed) above

IC50 (Integrin alpha-V/beta-1; read-out: IC50) | SMILES | also measured
2500 nM | N=C(N)NCCCCC(=O)Nc1ccc(C[C@H](NC(=O)[C@@H]2CCCN2S(=O)(=O)c2ccc3ccccc3c2)C(=O)O)cc1 | 
0.63 nM | N=C(N)NCCCCC(=O)Nc1ccc(C[C@H](NC(=O)[C@@H]2CCCN2S(=O)(=O)c2ccccc2)C(=O)O)cc1 | IC50 (Integrin alpha-V/beta-5): > 10000 nM; IC50 (Integrin alpha-5/beta-1): > 10000 nM; IC50 (Integrin alpha-V/beta-3): > 10000 nM; IC50 (Integrin alpha-V/beta-8): > 10000 nM
0.06 nM | N=C(N)Nc1cccc(C(=O)Nc2ccc(C[C@H](NC(=O)[C@@H]3CCCN3S(=O)(=O)c3ccccc3)C(=O)O)cc2)c1 | IC50 (Integrin alpha-V/beta-5): > 10000 nM; IC50 (Integrin alpha-5/beta-1): 63 nM; IC50 (Integrin alpha-V/beta-3): 160 nM; IC50 (Integrin alpha-V/beta-8): 40 nM
800 nM | N=C(N)Nc1ccc(C(=O)Nc2ccc(C[C@H](NC(=O)[C@@H]3CCCN3S(=O)(=O)c3ccccc3)C(=O)O)cc2)cc1 | 
0.5 nM | N=C(N)NCCCCC(=O)Nc1ccc(C[C@H](NC(=O)[C@@H]2C[C@H](F)CN2S(=O)(=O)c2ccccc2)C(=O)O)cc1 | 
160 nM | N=C(N)NCCCCC(=O)Nc1ccc(C[C@H](NC(=O)[C@@H]2CCN2S(=O)(=O)c2ccccc2)C(=O)O)cc1 | 
32 nM | N=C(N)NCCCCC(=O)Nc1ccc(C[C@H](NC(=O)[C@@H]2CCCN2S(=O)(=O)c2cccnc2)C(=O)O)cc1 | 
 | Cc1cc(C)c(S(=O)(=O)N2CCC[C@H]2C(=O)N[C@@H](Cc2ccc(NC(=O)CCCCNC(=N)N)cc2)C(=O)O)c(C)c1 | IC50 (Integrin alpha-V/beta-1; cho, read-out: IC50): > 10000 nM; IC50 (Integrin alpha-V/beta-1; read-out: pIC50 (converted)): > 10000 nM
2 nM | N=C(N)N[C@H]1CC[C@@H](C(=O)Nc2ccc(C[C@H](NC(=O)[C@@H]3CCCN3S(=O)(=O)c3ccccc3)C(=O)O)cc2)CC1 | 
0.2 nM | O=C(CCCNc1ccccn1)Nc1ccc(C[C@H](NC(=O)[C@@H]2CCCN2S(=O)(=O)c2ccccc2)C(=O)O)cc1 | IC50 (Integrin alpha-V/beta-5): > 10000 nM; IC50 (Integrin alpha-5/beta-1): > 10000 nM; IC50 (Integrin alpha-V/beta-3): > 10000 nM; IC50 (Integrin alpha-V/beta-8): 400 nM
0.25 nM | N=C(N)NCCCC(=O)Nc1ccc(C[C@H](NC(=O)[C@@H]2CCCCN2S(=O)(=O)c2ccccc2)C(=O)O)cc1 | IC50 (Integrin alpha-V/beta-5): 1600 nM; IC50 (Integrin alpha-5/beta-1): 3200 nM; IC50 (Integrin alpha-V/beta-3): 2000 nM; IC50 (Integrin alpha-V/beta-8): 2500 nM
2 nM | O=C(CCCCNC1=NCCCN1)Nc1ccc(C[C@H](NC(=O)[C@@H]2CCCN2S(=O)(=O)c2ccccc2)C(=O)O)cc1 | 
0.31 to 0.32 nM | O=C(CCCCNC1=NCCN1)Nc1ccc(C[C@H](NC(=O)[C@@H]2CCCN2S(=O)(=O)c2ccccc2)C(=O)O)cc1 | IC50 (Integrin alpha-V/beta-1; read-out: pIC50 (converted)): 0.316 nM; IC50 (Integrin alpha-V/beta-5): 200 nM; IC50 (Integrin alpha-5/beta-1): > 10000 nM; IC50 (Integrin alpha-V/beta-3): > 10000 nM; IC50 (Integrin alpha-V/beta-8): > 10000 nM
790 nM | Cc1cc(C)cc(S(=O)(=O)N2CCC[C@H]2C(=O)N[C@@H](Cc2ccc(NC(=O)CCCNC(=N)N)cc2)C(=O)O)c1 | 
2000 nM | CC1(C)SCN(S(=O)(=O)c2ccccc2)[C@@H]1C(=O)N[C@@H](Cc1ccc(NC(=O)CCCCNC(=N)N)cc1)C(=O)O | 
 | C[C@@]1(C(=O)N[C@@H](Cc2ccc(NC(=O)CCCCNC(=N)N)cc2)C(=O)O)CCCN1S(=O)(=O)c1ccccc1 | IC50 (Integrin alpha-V/beta-1; cho, read-out: IC50): > 10000 nM; IC50 (Integrin alpha-V/beta-1; read-out: pIC50 (converted)): > 10000 nM
50 nM | N=C(N)NCCCCC(=O)Nc1ccc(C[C@H](NC(=O)[C@@H]2CCCN2S(=O)(=O)c2cccs2)C(=O)O)cc1 | 
0.5 nM | N=C(N)NCCCCC(=O)Nc1ccc(C[C@H](NC(=O)[C@@H]2C[C@@H](F)CN2S(=O)(=O)c2ccccc2)C(=O)O)cc1 | 

IC50 (Integrin alpha-V/beta-1; read-out: IC50) | SMILES | also measured
200 nM | Cc1cccc(NCCCC(=O)Nc2ccc(C[C@H](NC(=O)[C@@H]3CCCN3S(=O)(=O)c3ccccc3)C(=O)O)cc2)n1 | 
2 nM | O=C(CCCCNc1ccccn1)Nc1ccc(C[C@H](NC(=O)[C@@H]2CCCN2S(=O)(=O)c2ccccc2)C(=O)O)cc1 | 
40 nM | N=C(N)NCCCCC(=O)Nc1ccc(C[C@H](NC(=O)[C@@H]2CCCN2S(=O)(=O)c2cc(F)cc(F)c2)C(=O)O)cc1 | 
0.13 nM | O=C(CCCNC1=NCCN1)Nc1ccc(C[C@H](NC(=O)[C@@H]2CCCN2S(=O)(=O)c2ccccc2)C(=O)O)cc1 | 
0.31 to 0.32 nM | N=C(N)NCCCCC(=O)Nc1ccc(C[C@H](NC(=O)[C@@H]2CCCCN2S(=O)(=O)c2ccccc2)C(=O)O)cc1 | IC50 (Integrin alpha-V/beta-1; read-out: pIC50 (converted)): 0.316 nM; IC50 (Integrin alpha-V/beta-5): 160 nM; IC50 (Integrin alpha-5/beta-1): 3200 nM; IC50 (Integrin alpha-V/beta-3): 4000 nM; IC50 (Integrin alpha-V/beta-8): 2000 nM
630 nM | N=C(N)NCCCCC(=O)Nc1ccc(C[C@H](NC(=O)[C@@H]2CCCN2S(=O)(=O)c2ccccc2[N+](=O)[O-])C(=O)O)cc1 | 
13 nM | N=C(N)NCCCCC(=O)Nc1ccc(C[C@H](NC(=O)[C@@H]2CCCN2S(=O)(=O)c2cccc([N+](=O)[O-])c2)C(=O)O)cc1 | 
79 nM | CN(C)c1cccc2c(S(=O)(=O)N3CCC[C@H]3C(=O)N[C@@H](Cc3ccc(NC(=O)CCCCNC(=N)N)cc3)C(=O)O)cccc12 | 
0.02 nM | N=C(N)NCCCC(=O)Nc1ccc(C[C@H](NC(=O)[C@@H]2CCCN2S(=O)(=O)c2ccccc2)C(=O)O)cc1 | 
50 nM | N=C(N)Nc1ccc(CC(=O)Nc2ccc(C[C@H](NC(=O)[C@@H]3CCCN3S(=O)(=O)c3ccccc3)C(=O)O)cc2)cc1 | 
630 nM | Cc1ccc(S(=O)(=O)N2CCC[C@H]2C(=O)N[C@@H](Cc2ccc(NC(=O)CCCNC(=N)N)cc2)C(=O)O)cc1 | 
320 nM | Cc1ccc(NCCCC(=O)Nc2ccc(C[C@H](NC(=O)[C@@H]3CCCN3S(=O)(=O)c3ccccc3)C(=O)O)cc2)nc1 | 
16 nM | N=C(N)NCCCCC(=O)Nc1ccc(C[C@H](NC(=O)[C@@H]2CSCN2S(=O)(=O)c2ccccc2)C(=O)O)cc1 | 
2500 nM | N=C(N)NC12CC3CC(C1)CC(C(=O)Nc1ccc(C[C@H](NC(=O)[C@@H]4CCCN4S(=O)(=O)c4ccccc4)C(=O)O)cc1)(C3)C2 | 
500 nM | Cc1cc(F)ccc1S(=O)(=O)N1CCC[C@H]1C(=O)N[C@@H](Cc1ccc(NC(=O)CCCCNC(=N)N)cc1)C(=O)O | 
800 nM | N=C(N)NCCCCC(=O)Nc1ccc(C[C@H](NC(=O)[C@@H]2C=CCN2S(=O)(=O)c2ccccc2)C(=O)O)cc1 | 
6300 nM | Cc1ccc(S(=O)(=O)N2CCC[C@H]2C(=O)N[C@@H](Cc2ccc(NC(=O)CCCCNC(=N)N)cc2)C(=O)O)c2ccccc12 | 
